Measurements taken from ChEMBL document CHEMBL1629633, “Prevalence of sulfonamide resistance genes in bacterial isolates from manured agricultural soils and pig slurry in the United Kingdom” (2009).

How the values were obtained:
[1] = Antimicrobial activity against Acinetobacter sp. N2 isolate C439 harboring sul1 to sul3 genes assessed as antibiotic resistance breakpoint by agar dilution method; assay type: functional
Method in brief: (§1)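 Agar dilution on Iso-Sensitest agar for MICs and resistance breakpoints. Each isolate's inoculum (100 μl) was adjusted to OD600 0.4. Isolates came from soil cores of a field given pig slurry, or from the pig slurry itself. They were picked from nonselective or antibiotic plates incubated aerobically at 28°C, purified by restreaking, checked for sul genes by PCR and identified by 16S rRNA sequencing.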

Pseudomonas lini = assay: Antimicrobial activity against Pseudomonas lini isolate C701 harboring sul1 to sul3 genes assessed as antibiotic resistance breakpoint by agar dilution method; assay type: functional; method in brief: as §1
Aerococcus viridans = assay: Antimicrobial activity against Aerococcus viridans isolate PGS22 harboring sul1 to sul3 genes assessed as antibiotic resistance breakpoint by agar dilution method; assay type: functional; method in brief: as §1
[2] = test system: Stenotrophomonas maltophilia; assay: Antimicrobial activity against Stenotrophomonas maltophilia isolate C422 harboring sul1 to sul3 genes assessed as antibiotic resistance breakpoint by agar dilution method; assay type: functional
Method in brief: (§2)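 Isolates were recovered from manured clay soil or pig slurry on Iso-Sensitest agar at 28°C. sul genes were detected by PCR, and identity was assigned by ~800 bp 16S rRNA sequencing. MICs and resistance breakpoints were found by agar dilution on Iso-Sensitest agar, with each inoculum (100 μl) adjusted to OD600 0.4.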

[3] = test system: Lysinibacillus sphaericus; assay: Antimicrobial activity against Bacillus sphaericus isolate C237 harboring sul1 to sul3 genes assessed as antibiotic resistance breakpoint by agar dilution method; assay type: functional; method in brief: as §1
Acinetobacter lwoffii [4] = assay: Antimicrobial activity against Acinetobacter lwoffii isolate C2 harboring sul1 to sul3 genes assessed as antibiotic resistance breakpoint by agar dilution method; assay type: functional; method in brief: as §1
Providencia stuartii = assay: Antimicrobial activity against Providencia stuartii isolate C167 harboring sul1 to sul3 genes assessed as antibiotic resistance breakpoint by agar dilution method; assay type: functional; method in brief: as §1
Enterococcus hirae = assay: Antimicrobial activity against Enterococcus hirae isolate PGS48 harboring sul1 to sul3 genes assessed as antibiotic resistance breakpoint by agar dilution method; assay type: functional; method in brief: as §1
[5] = test system: Arthrobacter arilaitensis; assay: Antimicrobial activity against Arthrobacter arilaitensis isolate C361 harboring sul1 to sul3 genes assessed as antibiotic resistance breakpoint by agar dilution method; assay type: functional, Glutamicibacter arilaitensis; method in brief: as §1
[6] = Antimicrobial activity against Acinetobacter sp. An9 isolate PGS49 harboring sul1 to sul3 genes assessed as antibiotic resistance breakpoint by agar dilution method; assay type: functional; method in brief: as §1
Acinetobacter lwoffii [7] = assay: Antimicrobial activity against Acinetobacter lwoffii isolate PGS47 harboring sul1 to sul3 genes assessed as antibiotic resistance breakpoint by agar dilution method; assay type: functional; method in brief: as §1
Enterococcus sulfureus = assay: Antimicrobial activity against Enterococcus sulfureus isolate PGS61 harboring sul1 to sul3 genes assessed as antibiotic resistance breakpoint by agar dilution method; assay type: functional; method in brief: as §1
Acinetobacter lwoffii [8] = assay: Antimicrobial activity against Acinetobacter lwoffii isolate C15 harboring sul1 to sul3 genes assessed as antibiotic resistance breakpoint by agar dilution method; assay type: functional; method in brief: as §1
[9] = Antimicrobial activity against Psychrobacter ikaite isolate C20 harboring sul1 to sul3 genes assessed as antibiotic resistance breakpoint by agar dilution method; assay type: functional; method in brief: as §1
[10] = Antimicrobial activity against Psychrobacter sp. DY9-2 isolate C711 harboring sul1 to sul3 genes assessed as antibiotic resistance breakpoint by agar dilution method; assay type: functional; method in brief: as §2
[11] = test system: Psychrobacter frigidicola; assay: Antimicrobial activity against Psychrobacter frigidicola isolate C712 harboring sul1 to sul3 genes assessed as antibiotic resistance breakpoint by agar dilution method; assay type: functional; method in brief: as §1
[12] = Antimicrobial activity against Psychrobacter ikaite isolate C713 harboring sul1 to sul3 genes assessed as antibiotic resistance breakpoint by agar dilution method; assay type: functional; method in brief: as §2
[13] = test system: Acinetobacter calcoaceticus; assay: Antimicrobial activity against Acinetobacter calcoaceticus isolate C35 harboring sul1 to sul3 genes assessed as antibiotic resistance breakpoint by agar dilution method; assay type: functional; method in brief: as §1
[14] = test system: Acinetobacter calcoaceticus; assay: Antimicrobial activity against Acinetobacter calcoaceticus isolate C36 harboring sul1 to sul3 genes assessed as antibiotic resistance breakpoint by agar dilution method; assay type: functional; method in brief: as §1
Acinetobacter lwoffii [15] = assay: Antimicrobial activity against Acinetobacter lwoffii isolate C37 harboring sul1 to sul3 genes assessed as antibiotic resistance breakpoint by agar dilution method; assay type: functional; method in brief: as §1
[16] = test system: Acinetobacter rhizosphaerae; assay: Antimicrobial activity against Acinetobacter rhizosphaerae isolate C44 harboring sul1 to sul3 genes assessed as antibiotic resistance breakpoint by agar dilution method; assay type: functional; method in brief: as §1
Acinetobacter lwoffii [17] = assay: Antimicrobial activity against Acinetobacter lwoffii isolate C141 harboring sul1 to sul3 genes assessed as antibiotic resistance breakpoint by agar dilution method; assay type: functional; method in brief: as §1
Bacillus psychrodurans = assay: Antimicrobial activity against Bacillus psychrodurans isolate C328 harboring sul1 to sul3 genes assessed as antibiotic resistance breakpoint by agar dilution method; assay type: functional, Psychrobacillus psychrodurans; method in brief: as §1
Shigella flexneri = assay: Antimicrobial activity against Shigella flexneri isolate C506 harboring sul1 to sul3 genes assessed as antibiotic resistance breakpoint by agar dilution method; assay type: functional; method in brief: as §2

Measured: Activity

CN[C@@H]1[C@H](O[C@H]2[C@H](O[C@H]3[C@H](O)[C@@H](O)[C@H](N=C(N)N)[C@@H](O)[C@@H]3N=C(N)N)O[C@@H](C)[C@]2(O)C=O)O[C@@H](CO)[C@H](O)[C@H]1O [STREPTOMYCIN]
16 µg/mL: all assays above
